Measurements published in ChEMBL document CHEMBL1142148, “Antibiotic susceptibility profile of bifidobacteria as affected by oxgall, acid, and hydrogen peroxide stress” (2007).

Tests used:
Bifidobacterium longum [1] = assay: Antimicrobial activity against Bifidobacterium longum P/N 601377; type: functional
How it was run: (§1)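 Broth microdilution in MRS plus 0.05% L-cysteine-HCl. Mid-log culture adjusted to OD650 0.1, giving about 2.5 × 10^4 to 5.0 × 10^4 CFU/well, then added to twofold serial dilutions of agent. Plates incubated anaerobically at 37°C for 18 h and read at OD650. MIC is the lowest concentration matching the uninoculated blank OD, taken as the median of four repeats.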

Bifidobacterium animalis [2] = assay: Antimicrobial activity against Bifidobacterium animalis ATCC 27536; type: functional; how it was run: as §1
Bifidobacterium longum [3] = assay: Antimicrobial activity against 90 mins oxgall-stressed Bifidobacterium longum ATCC 15708 after 18 hrs; type: functional
How it was run: (§2)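 Cells pelleted from mid-log MRS culture and resuspended in MRS (initial pH 6.5) with 0.3% (wt/vol) oxgall for 90 min anaerobically at 37°C. They were then regrown in MRS pH 6.5 for 24 h (footnote: 18 h) anaerobically and tested for MIC by the same broth microdilution assay. Median of four repetitions.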

Bifidobacterium longum [4] = assay: Antimicrobial activity against 90 mins hydrogen peroxide-stressed Bifidobacterium longum P/N 601377 after 18 hrs; type: functional
How it was run: (§3)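 Stress applied for 90 min at 37°C under anaerobic conditions, using MRS (initial pH 6.5) containing H2O2 at each strain's own inhibitory concentration. The H2O2 level was set beforehand by microplate tolerance testing. Challenged cells were regrown in MRS for 24 h (footnote: 18 h) before MIC testing by broth microdilution. Median of four repetitions.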

Bifidobacterium animalis [5] = assay: Antimicrobial activity against 90 mins oxgall-stressed Bifidobacterium animalis ATCC 27536 after 18 hrs; type: functional; how it was run: as §2
[6] = system: Bifidobacterium thermophilum; assay: Antimicrobial activity against 90 mins hydrogen peroxide-stressed Bifidobacterium thermophilum ATCC 25866 after 18 hrs; type: functional; how it was run: as §3
[7] = Antimicrobial activity against 60 min 1 M HCl-stressed Bifidobacterium infantis ATCC 15697 after 18 hrs; type: functional, Bifidobacterium longum subsp. infantis; conditions: Bifidobacterium longum
How it was run: (§4)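 Mid-log MRS culture pelleted and resuspended in MRS broth brought to pH 2.0 with 1 M HCl, held anaerobically at 37°C for 60 min, then subcultured in MRS (pH 6.5) for 24 h anaerobically before MIC testing by broth microdilution (as for unstressed cells). Table footnote gives 18 h anaerobic regrowth after the stress. MIC is the median of four repetitions.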

Bifidobacterium bifidum [8] = assay: Antimicrobial activity against 90 mins hydrogen peroxide-stressed Bifidobacterium bifidum R0071 after 18 hrs; type: functional; how it was run: as §3
[9] = system: Bifidobacterium pseudolongum; assay: Antimicrobial activity against 60 min 1 M HCl-stressed Bifidobacterium pseudolongum ATCC 25562 after 18 hrs; type: functional; how it was run: as §4
Bifidobacterium longum [10] = assay: Antimicrobial activity against 90 mins oxgall-stressed Bifidobacterium longum R0175 after 18 hrs; type: functional; how it was run: as §2
Bifidobacterium animalis [11] = assay: Antimicrobial activity against 60 min 1 M HCl-stressed Bifidobacterium animalis ATCC 27536 after 18 hrs; type: functional; how it was run: as §4
Bifidobacterium longum [12] = assay: Antimicrobial activity against Bifidobacterium longum R0175; type: functional; how it was run: as §1
Bifidobacterium longum [13] = assay: Antimicrobial activity against 90 mins oxgall-stressed Bifidobacterium longum P/N 601377 after 18 hrs; type: functional; how it was run: as §2
Bifidobacterium bifidum [14] = assay: Antimicrobial activity against 90 mins oxgall-stressed Bifidobacterium bifidum ATCC 15696 after 18 hrs; type: functional; how it was run: as §2
[15] = system: Bifidobacterium thermophilum; assay: Antimicrobial activity against 90 mins oxgall-stressed Bifidobacterium thermophilum ATCC 25866 after 18 hrs; type: functional; how it was run: as §2
Bifidobacterium breve [16] = assay: Antimicrobial activity against 60 min 1 M HCl-stressed Bifidobacterium breve ATCC 15700 after 18 hrs; type: functional; how it was run: as §4
Bifidobacterium longum [17] = assay: Antimicrobial activity against Bifidobacterium longum ATCC 15708; type: functional; how it was run: as §1
Bifidobacterium longum [18] = assay: Antimicrobial activity against 60 min 1 M HCl-stressed Bifidobacterium longum P/N 601377 after 18 hrs; type: functional; how it was run: as §4
Bifidobacterium longum [19] = assay: Antimicrobial activity against Bifidobacterium longum ATCC 15707; type: functional; how it was run: as §1
Bifidobacterium bifidum [20] = assay: Antimicrobial activity against Bifidobacterium bifidum ATCC 15696; type: functional; how it was run: as §1
Bifidobacterium longum [21] = assay: Antimicrobial activity against 90 mins oxgall-stressed Bifidobacterium longum ATCC 15707 after 18 hrs; type: functional; how it was run: as §2
Bifidobacterium bifidum [22] = assay: Antimicrobial activity against 60 min 1 M HCl-stressed Bifidobacterium bifidum BB12 after 18 hrs; type: functional; how it was run: as §4
Bifidobacterium animalis [23] = assay: Antimicrobial activity against 90 mins hydrogen peroxide-stressed Bifidobacterium animalis ATCC 27536 after 18 hrs; type: functional; how it was run: as §3
Bifidobacterium bifidum [24] = assay: Antimicrobial activity against Bifidobacterium bifidum R0071; type: functional; how it was run: as §1
Bifidobacterium longum [25] = assay: Antimicrobial activity against 90 mins hydrogen peroxide-stressed Bifidobacterium longum ATCC 15708 after 18 hrs; type: functional; how it was run: as §3
Bifidobacterium breve [26] = assay: Antimicrobial activity against 90 mins oxgall-stressed Bifidobacterium breve R0070 after 18 hrs; type: functional; how it was run: as §2
Bifidobacterium breve [27] = assay: Antimicrobial activity against 90 mins oxgall-stressed Bifidobacterium breve ATCC 15700 after 18 hrs; type: functional; how it was run: as §2
[28] = system: Bifidobacterium pseudolongum; assay: Antimicrobial activity against 90 mins oxgall-stressed Bifidobacterium pseudolongum ATCC 25562 after 18 hrs; type: functional; how it was run: as §2
Bifidobacterium bifidum [29] = assay: Antimicrobial activity against 90 mins oxgall-stressed Bifidobacterium bifidum R0071 after 18 hrs; type: functional; how it was run: as §2
Bifidobacterium longum [30] = assay: Antimicrobial activity against 90 mins hydrogen peroxide-stressed Bifidobacterium longum R0175 after 18 hrs; type: functional; how it was run: as §3
Bifidobacterium longum [31] = assay: Antimicrobial activity against 60 min 1 M HCl-stressed Bifidobacterium longum ATCC 15707 after 18 hrs; type: functional; how it was run: as §4
Bifidobacterium longum [32] = assay: Antimicrobial activity against 90 mins hydrogen peroxide-stressed Bifidobacterium longum ATCC 15707 after 18 hrs; type: functional; how it was run: as §3
Bifidobacterium bifidum [33] = assay: Antimicrobial activity against Bifidobacterium bifidum BB12; type: functional; how it was run: as §1
Bifidobacterium breve [34] = assay: Antimicrobial activity against 90 mins hydrogen peroxide-stressed Bifidobacterium breve R0070 after 18 hrs; type: functional; how it was run: as §3
Bifidobacterium bifidum [35] = assay: Antimicrobial activity against 90 mins hydrogen peroxide-stressed Bifidobacterium bifidum BB12 after 18 hrs; type: functional; how it was run: as §3
[36] = system: Bifidobacterium pseudolongum; assay: Antimicrobial activity against Bifidobacterium pseudolongum ATCC 25562; type: functional; how it was run: as §1
Bifidobacterium breve [37] = assay: Antimicrobial activity against 60 min 1 M HCl-stressed Bifidobacterium breve R0070 after 18 hrs; type: functional; how it was run: as §4
[38] = system: Bifidobacterium thermophilum; assay: Antimicrobial activity against 60 min 1 M HCl-stressed Bifidobacterium thermophilum ATCC 25866 after 18 hrs; type: functional; how it was run: as §4
Bifidobacterium bifidum [39] = assay: Antimicrobial activity against 60 min 1 M HCl-stressed Bifidobacterium bifidum R0071 after 18 hrs; type: functional; how it was run: as §4
Bifidobacterium breve [40] = assay: Antimicrobial activity against Bifidobacterium breve ATCC 15700; type: functional; how it was run: as §1
[41] = Antimicrobial activity against 90 mins oxgall-stressed Bifidobacterium infantis ATCC 15697 after 18 hrs; type: functional, Bifidobacterium longum subsp. infantis; conditions: Bifidobacterium longum; how it was run: as §2
[42] = Antimicrobial activity against Bifidobacterium infantis ATCC 15697; type: functional, Bifidobacterium longum subsp. infantis; conditions: Bifidobacterium longum; how it was run: as §1
Bifidobacterium bifidum [43] = assay: Antimicrobial activity against 90 mins oxgall-stressed Bifidobacterium bifidum BB12 after 18 hrs; type: functional; how it was run: as §2
[44] = system: Bifidobacterium thermophilum; assay: Antimicrobial activity against Bifidobacterium thermophilum ATCC 25866; type: functional; how it was run: as §1
Bifidobacterium breve [45] = assay: Antimicrobial activity against 90 mins hydrogen peroxide-stressed Bifidobacterium breve ATCC 15700 after 18 hrs; type: functional; how it was run: as §3
Bifidobacterium longum [46] = assay: Antimicrobial activity against 60 min 1 M HCl-stressed Bifidobacterium longum R0175 after 18 hrs; type: functional; how it was run: as §4
Bifidobacterium breve [47] = assay: Antimicrobial activity against Bifidobacterium breve R0070; type: functional; how it was run: as §1

- MIC (Bifidobacterium longum [1]): 15.6 µg/mL
- MIC (Bifidobacterium animalis [2]): 3.9 µg/mL
- MIC (Bifidobacterium longum [3]): 125 µg/mL
- MIC (Bifidobacterium longum [4]): 125 µg/mL
- MIC (Bifidobacterium animalis [5]): 125 µg/mL
- MIC [6]: 15.6 µg/mL
- MIC [7]: 125 µg/mL
- MIC (Bifidobacterium bifidum [8]): 62.5 µg/mL
- MIC [9]: 0.98 µg/mL
- MIC (Bifidobacterium longum [10]): 125 µg/mL
- MIC (Bifidobacterium animalis [11]): 62.5 µg/mL
- MIC (Bifidobacterium longum [12]): 62.5 µg/mL
- MIC (Bifidobacterium longum [13]): 62.5 µg/mL
- MIC (Bifidobacterium bifidum [14]): 125 µg/mL
- MIC [15]: 125 µg/mL
- MIC (Bifidobacterium breve [16]): 250 µg/mL
- MIC (Bifidobacterium longum [17]): 31.2 µg/mL
- MIC (Bifidobacterium longum [18]): 0.98 µg/mL
- MIC (Bifidobacterium longum [19]): 62.5 µg/mL
- MIC (Bifidobacterium bifidum [20]): 31.2 µg/mL
- MIC (Bifidobacterium longum [21]): 125 µg/mL
- MIC (Bifidobacterium bifidum [22]): 0.98 µg/mL
- MIC (Bifidobacterium animalis [23]): 62.5 µg/mL
- MIC (Bifidobacterium bifidum [24]): 31.2 µg/mL
- MIC (Bifidobacterium longum [25]): 31.2 µg/mL
- MIC (Bifidobacterium breve [26]): 62.5 µg/mL
- MIC (Bifidobacterium breve [27]): 31.2 µg/mL
- MIC [28]: 125 µg/mL
- MIC (Bifidobacterium bifidum [29]): 62.5 µg/mL
- MIC (Bifidobacterium longum [30]): 15.6 µg/mL
- MIC (Bifidobacterium longum [31]): 62.5 µg/mL
- MIC (Bifidobacterium longum [32]): 7.8 µg/mL
- MIC (Bifidobacterium bifidum [33]): 15.6 µg/mL
- MIC (Bifidobacterium breve [34]): 7.8 µg/mL
- MIC (Bifidobacterium bifidum [35]): 7.8 µg/mL
- MIC [36]: 15.6 µg/mL
- MIC (Bifidobacterium breve [37]): 31.2 µg/mL
- MIC [38]: 125 µg/mL
- MIC (Bifidobacterium bifidum [39]): 31.2 µg/mL
- MIC (Bifidobacterium breve [40]): 31.2 µg/mL
- MIC [41]: 250 µg/mL
- MIC [42]: 125 µg/mL
- MIC (Bifidobacterium bifidum [43]): 3.9 µg/mL
- MIC [44]: 62.5 µg/mL
- MIC (Bifidobacterium breve [45]): 31.2 µg/mL
- MIC (Bifidobacterium longum [46]): 0.98 µg/mL
- MIC (Bifidobacterium breve [47]): 62.5 µg/mL
SMILES: CN(C)[C@@H]1C(O)=C(C(N)=O)C(=O)[C@@]2(O)C(O)=C3C(=O)c4c(O)cccc4[C@@](C)(O)[C@H]3C[C@@H]12.Cl [TETRACYCLINE HYDROCHLORIDE]
